Out of some 200,000 compounds screened, about 2,000 (1%) were called active. Only a selection was taken, and actives are over-represented in it overall. A number with no mark means an inactive call.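 Rule for the calls: active = inhibition above the campaign mean inhibition of all tested compounds plus 3 SD (cut at about 20% in these data); inactive = the rest.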
Each molecule was assayed against Neuropeptide Y receptor type 1 (Homo sapiens) (UniProt P25929) (assay: NPY-Y1 receptor antagonists, primary screen, cell-based (AID 1040;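 note: 0% = DMSO wells given NPY plus isoproterenol and 100% = isoproterenol alone without NPY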)). Conditions: HEK293-CNG Y1 cells, membrane potential fluorescence; at 3.6 µM; active compounds read high; NPY at EC95, then isoproterenol.
Chain of Neuropeptide Y receptor type 1 (Homo sapiens) (P25929 whole entry, looked up): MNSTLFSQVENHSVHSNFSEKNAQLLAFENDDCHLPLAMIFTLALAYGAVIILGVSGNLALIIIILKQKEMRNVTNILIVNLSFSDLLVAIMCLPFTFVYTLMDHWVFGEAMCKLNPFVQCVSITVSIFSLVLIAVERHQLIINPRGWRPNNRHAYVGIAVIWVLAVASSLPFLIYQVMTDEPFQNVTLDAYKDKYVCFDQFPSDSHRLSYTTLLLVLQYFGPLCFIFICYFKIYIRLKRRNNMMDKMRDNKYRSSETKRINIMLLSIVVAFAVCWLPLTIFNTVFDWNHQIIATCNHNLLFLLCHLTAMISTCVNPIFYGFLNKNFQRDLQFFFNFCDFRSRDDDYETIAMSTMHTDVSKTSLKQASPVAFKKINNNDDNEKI
How it was run: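 Assay system: HEK293 cells with Y1 receptor plus CNG channel | Probe or stimulus: NPY (25 nM), isoproterenol (1 µM), Ro 20-1724 (25 µM) | Timing: Compound incubation 1 h at room temperature, readout 45 min post-stimulation | Measured by: Membrane-potential fluorescent dye readout | Benchmarks: High control isoproterenol alone, low control NPY with isoproterenol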
Work on `CN(C)c1ccc(C(CNC(=O)c2ccc(F)cc2)c2c[nH]c3ccccc23)cc1` (stereo unspecified) yielded an inhibition of -7.11%. `Cc1cc(C)cc(C(=O)NC(=S)Nc2ccc3[nH]c(=O)[nH]c3c2)c1` showed an inhibition of 6.81%. With `Cc1ccc(SCC(=O)c2sc(-c3ccccc3)nc2C)cc1` the inhibition was 8.05%. `Cn1cnnc1SCC(=O)NNC(=O)COc1ccc(Br)cc1` gave an inhibition of 10.5%. In the case of `CC(=O)c1nn(-c2cccc(Br)c2)cc1C(=O)c1cccc2ccccc12`, the inhibition is reported as -2.46%. `Cc1cccc(OCC(=O)Nc2ccccc2F)c1` was tested, and the inhibition was 5.47%. With `Cc1ccc2nc(-c3ccncc3)cc(C(=O)Nc3ccc4c(c3)OCCO4)c2c1` the inhibition was 4.85%. Work on `COc1ccccc1CNC(=O)c1cc(=O)c2ccccc2o1` yielded an inhibition of -4.58%. Molecule `O=C(c1cc(-c2ccccc2O)on1)N1CCCC1` has an inhibition of -3.05%. With `O=C(CN1C(=O)NC(Cc2ccccc2)(Cc2ccccc2)C1=O)NCC1CCCCC1` the inhibition was 68.1% (active). Molecule `Cc1cccc2cc(CN(Cc3ccc4c(c3)OCO4)Cc3nnnn3C3CCCC3)c(=O)[nH]c12` has an inhibition of -4.12%. With `O=C(CN1CCN(c2ncc(C(F)(F)F)cc2Cl)CC1)Nc1ccc2c(c1)OCO2` the inhibition was 23.8% (active). `O=C(Cc1coc2ccc3ccccc3c12)NCc1cccs1` gave an inhibition of 1.1%. `O=C(Nn1c(SCc2ccc([N+](=O)[O-])cc2)nc2ccccc2c1=O)c1ccc(F)cc1` showed an inhibition of 3.79%. In the case of `Cc1cc(C)c2[nH]c(=O)c(CN(Cc3ccccc3)C(=S)NCCCN(C)C)cc2c1`, the inhibition is reported as 25.1% (active). Work on `CC(=O)c1c(C)[nH]c(C(=O)COC(=O)c2cccc(S(=O)(=O)N(C)c3ccccc3)c2)c1C` yielded an inhibition of 2.37%. Molecule `COc1ccc(-c2nnc(SCC(=O)c3ccc4c(c3)OCCO4)o2)cc1` has an inhibition of -4.74%. For `CCC(c1nnnn1C1CCCC1)N(Cc1cccs1)Cc1cc2cccc(C)c2[nH]c1=O` (stereo unspecified), the inhibition was 20.4% (active). Molecule `CC1CCCN(CCOCCOc2ccccc2-c2ccccc2)C1` (stereo unspecified) has an inhibition of 12.5%. With `CC(=O)Nc1ccc(/C(C)=N/NC(=O)CN(c2ccccc2Br)S(C)(=O)=O)cc1` the inhibition was -2.53%. In the case of `O=C(CN1CCN(CC(=O)Nc2ccc3c(c2)OCO3)CC1)Nc1ccc(F)cc1`, the inhibition is reported as -3.14%. `CCOC(=O)c1cccnc1NC(=O)c1ccncc1` gave an inhibition of -1.05%. `c1ccc(-c2[nH]ncc2-c2nc3ccccc3[nH]2)cc1` showed an inhibition of -3.83%. Molecule `O=[N+]([O-])c1cccc(C2=NCCS2)c1` has an inhibition of 2.43%. `COc1ccc(-n2cnc3cc(NCc4ccco4)ccc32)cc1` showed an inhibition of -4.2%. Molecule `O=C(NCCc1ccc(F)cc1)c1n[nH]c2ccccc12` has an inhibition of -0.22%. Work on `COc1ccc(CCNc2nc(-c3cccc(NC(C)=O)c3)cs2)cc1OC` yielded an inhibition of 6.08%. With `O=C(NCCCN1CCOCC1)c1ccccc1NS(=O)(=O)c1ccc(F)cc1` the inhibition was 5.43%. For `O=S(=O)(O)c1nc2ccccc2n1Cc1ccc(Cl)cc1`, the inhibition was 21.2% (active). For `Cc1nn(C)c(C)c1Sc1ccccc1N`, the inhibition was -0.64%. With `COc1ccc(F)cc1C(=O)C1CCCN(C(=O)CCc2ccccn2)C1` (stereo unspecified) the inhibition was 6.35%. `CCCCNC(=O)c1onc(CSc2cccc(OC)c2)c1C(=O)O` was tested, and the inhibition was 28.4% (active). With `N#Cc1cnn2cc(CCN3CCOCC3)c(-c3ccc(F)cc3)nc12` the inhibition was -1.23%. `COc1ccc2nc(SCc3ccccc3)nc(C)c2c1` was tested, and the inhibition was 4.78%. With `CCc1nc(Nc2ccc3nccnc3c2)c2oc3ccccc3c2n1` the inhibition was -0.08%. For `CCOC(=O)N1CCN(S(=O)(=O)c2ccc(C(=O)Nc3ccc(F)cc3F)cc2)CC1`, the inhibition was 30.3% (active). Work on `Cc1nonc1C(=O)N/N=C/c1ccc(O)cc1` yielded an inhibition of -0.92%. For `CCCSc1nc(NCc2ccco2)c2c3c(sc2n1)COC(C)(CC)C3` (stereo unspecified), the inhibition was 30.4% (active). With `CCCCn1c(CN2CCN(CCO)CC2)nc2ccccc21` the inhibition was 6.52%. With `CCOC(=O)C1CCN(CCC(=O)Nc2cccc(C)c2)CC1` the inhibition was -5.31%. With `CC(C)CNC(=O)COC(=O)c1ccccc1OCC(=O)Nc1ccc(Br)cc1` the inhibition was 3.51%.
